In ChEMBL document CHEMBL1759860, “Synthesis and biological evaluation of 5-membered spiro heterocycle-benzopyran derivatives against myocardial ischemia” (2011):
Active and inactive are the calls of the source. No cut-off for these calls is given here.

How the values were obtained:
H9c2 [1] = assay: Anti-ischemic activity against ischemia/reperfusion-induced rat H9c2 cell death assessed as cell viability at 10 uM in presence of mito-KATP channel blocker 5-hydroxydecanoic acid; type: functional, cell-based
Rattus norvegicus [2] = assay: Anti-ischemic activity against in Langendorff perfused Wistar rat heart assessed as reduction in ischemia-induced left ventricular tissue injury at 40 mg/kg, ip by morphological analysis; type: functional, organism-based; parameters: dose 40 mg/kg; conditions: Wister
Outline: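 Hearts came from rats pre-treated at 40 mg/kg and underwent ischemia/reperfusion in Langendorff perfusion. Left ventricles were analysed morphologically for injured tissue. Infarct size was expressed as % of left ventricular area (Ai/ALV%).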

Rattus norvegicus [3] = assay: Anti-ischemic activity against Langendorff perfused Wistar rat heart assessed as recovery of post-ischemic inotropic functionality measured during whole reperfusion period at 40 mg/kg, ip relative to control; type: functional, organism-based; parameters: dose 40 mg/kg; conditions: Wister
Outline: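 Rats pre-treated with test agent 40 mg/kg before heart isolation. Langendorff-perfused hearts underwent ischemia then reperfusion. Rate-pressure product (RPP) was recorded over the reperfusion period and expressed as % of pre-ischemic RPP.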

H9c2 [4] = assay: Anti-ischemic activity against ischemia/reperfusion-induced rat H9c2 cell death assessed as cell viability at 10 uM (Rbv = 63 +/- 2%); type: functional; conditions: read-out: Activity
H9c2 [5] = assay: Anti-ischemic activity against ischemia/reperfusion-induced rat H9c2 cell death assessed as cell viability at 100 uM in presence of mito-KATP channel blocker 5-hydroxydecanoic acid; type: functional, cell-based
H9c2 [6] = assay: Anti-ischemic activity against ischemia/reperfusion-induced rat H9c2 cell death assessed as cell viability at 100 uM (Rbv = 63 +/- 2%); type: functional; conditions: read-out: Activity

In the case of `CC(=O)Nc1ccc(CN2CC3(CC(C)(C)Oc4ccccc43)OCC2=O)cc1` (stereo not given), the Activity (H9c2 [1]) is reported as “inactive”, the Activity (Rattus norvegicus [2]) is reported as “Active” and the Activity (Rattus norvegicus [3]) is reported as “Active”. For the same molecule, the viability at 10 µM (H9c2 [4]) was 99%.

`CC1=Nc2ccc(Cl)cc2S(=O)(=O)N1` [DIAZOXIDE] was tested, and the Activity (H9c2 [5]) was “inactive” and the viability at 100 µM (H9c2 [6]) was 103%.

With `CC(=O)Nc1ccc(CN2CC3(CC(C)(C)Oc4ccccc43)OC2=O)cc1` (racemic) the Activity (H9c2 [1]) was “inactive”, the Activity (Rattus norvegicus [2]) was “Active” and the Activity (Rattus norvegicus [3]) was “Active”. It also gave a viability at 10 µM (H9c2 [4]) of 92%.

For `CC(=O)Nc1ccc(CN2CC3(CC(C)(C)Oc4ccc(Br)cc43)OC2=O)cc1` (racemic), the viability at 10 µM (H9c2 [4]) was 81%.

For `CC(=O)Nc1ccc(CN2C(=N)C3(CC(C)(C)Oc4ccccc43)OC2=O)cc1` (racemic), the viability at 10 µM (H9c2 [4]) was 68%.

In the case of `CC1(C)CC2(CN(Cc3ccc(NS(C)(=O)=O)cc3)C(=O)O2)c2ccccc2O1` (racemic), the viability at 10 µM (H9c2 [4]) is reported as 84%.

For `CC(=O)Nc1ccc(CN2C(=N)C3(CC(C)(C)Oc4ccc(Br)cc43)OC2=O)cc1` (racemic), the viability at 10 µM (H9c2 [4]) was 76%.

In the case of `CC1(C)CC2(OC(=O)N(Cc3ccc(NS(C)(=O)=O)cc3)C2=N)c2cc(Br)ccc2O1` (racemic), the viability at 10 µM (H9c2 [4]) is reported as 78%.
